Laboratory results from ChEMBL document CHEMBL5370639, “Structure-Based Lead Optimization of Enterovirus D68 2A Protease Inhibitors” (J Med Chem, 2023).

Experiments:
[1] = test system: RD; assay: (§1) Cytotoxicity against human RD cells assessed as reduction in cell viability by neutral red staining based CPE assay; assay type: toxicity; conditions: rd
Summary of the method: (§2)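 Uninfected RD cells, grown overnight to ~90% confluency, treated with compound under otherwise the same handling as the antiviral assay. Viability by neutral red uptake (66 μg/mL, 2 h, absorbance 540 nm). CC50 from best-fit dose-response curve; mean ± SD of two independent experiments, three repeats each.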

[2] = Inhibition of Enterovirus D68 US/KY/14-18953 2A protease expressed in Escherichia coli BL21(DE3) using Dabcyl-KIRIVNT/GPGEGGE-Edans as substrate incubated for 2 hrs by FRET assay
[3] = test system: enterovirus D68; assay: Antiviral activity against enterovirus D68 US/MO/14-18947 infected in human RD cells assessed as reduction in virus induced cytopathic effect by neutral red staining based CPE assay; assay type: functional, organism-based; conditions: Enterovirus D, US/MO/14-18947, RD
Summary of the method: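 RD cells seeded overnight to ~90% confluency, washed with PBS containing Mg/Ca, infected with virus in DMEM/2% FBS/30 mM MgCl2 for at least 1 h at 33 °C, then compound added. Cells stained with 66 μg/mL neutral red for 2 h; uptake read at 540 nm. EC50 from dose-response fit; mean ± SD of two independent experiments, three repeats each.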

[4] = Binding affinity to Enterovirus D68 US/KY/14-18953 2A protease expressed in Escherichia coli BL21(DE3) assessed as inhibition constant using Dabcyl-KIRIVNT/GPGEGGE-Edans as substrate incubated for 2 hrs by FRET assay
Summary of the method: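 Progression-curve kinetics: FRET substrate at 40 μM final in 50 mM Tris pH 7.0, 100 mM NaCl, 2 mM DTT, 10% glycerol with varying inhibitor; reaction started by adding 2Apro to 0.4 μM final. Fluorescence (ex 360/40, em 460/40 nm) read every 71 s for 2 h at 30 °C. Curves fitted by the Morrison equation or an earlier-described equation.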

[5] = as §1; assay type: toxicity; conditions: RD cells; summary of the method: as §2
[6] = test system: enterovirus D68; assay: Antiviral activity against enterovirus D68 US/MO/14-18947 infected in human RD cells assessed as reduction in virus plaque formation measured after 3 days by neutral red staining assay; assay type: functional, organism-based; conditions: Enterovirus D, US/MO/14-18947, RD, 72 h
Summary of the method: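 RD cells infected with virus in DMEM/2% FBS/30 mM MgCl2 for at least 1 h at 33 °C, then given compound under a 1.2% avicel microcrystalline cellulose overlay. Cells stained after 3 days and plaques counted. EC50 from curve fitting; mean ± SD of two repeats.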

[7] = test system: enterovirus D68; assay: Antiviral activity against enterovirus D68 US/MO/14-18949 infected in human RD cells assessed as reduction in virus induced cytopathic effect by neutral red staining based CPE assay; assay type: functional, organism-based; conditions: Enterovirus D, US/MO/14-18949, RD
Summary of the method: (§3)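 RD cells were seeded overnight to about 90% confluency and washed with PBS containing Ca/Mg. They were infected with virus in DMEM with 2% FBS and 30 mM MgCl2 for at least 1 h at 33 °C in 5% CO2, then compound was added. Viability was read by neutral red staining (66 μg/mL, 2 h) at A540. EC50 was taken from dose-response curve fits.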

[8] = test system: enterovirus D68; assay: Antiviral activity against enterovirus D68 US/KY/14-18953 infected in human RD cells assessed as reduction in virus induced cytopathic effect by neutral red staining based CPE assay; assay type: functional, organism-based; conditions: Enterovirus D, US/KY/14-18953, RD; summary of the method: as §3
[9] = test system: enterovirus D68; assay: Antiviral activity against enterovirus D68 US/IL/14-18952 infected in human RD cells assessed as reduction in virus induced cytopathic effect by neutral red staining based CPE assay; assay type: functional, organism-based; conditions: Enterovirus D, US/IL/14-18952, RD; summary of the method: as §3
[10] = test system: enterovirus D68; assay: Antiviral activity against enterovirus D68 US/IL/14-18956 infected in human RD cells assessed as reduction in virus induced cytopathic effect by neutral red staining based CPE assay; assay type: functional, organism-based; conditions: Enterovirus D, US/IL/14-18956, RD; summary of the method: as §3

| SMILES | CC50 [1] [µM] | IC50 [2] [µM] | EC50 [3] [µM] | Ki [4] [µM] | CC50 [5] [µM] | EC50 [6] [µM] | EC50 [7] [µM] | EC50 [8] [µM] | EC50 [9] [µM] | EC50 [10] [µM] |
| --- | --- | --- | --- | --- | --- | --- | --- | --- | --- | --- |
| CC(C)(C)[C@H](NC(=O)CC12CC3CC(CC(C3)C1)C2)C(=O)N1C[C@@H]2CCC[C@@H]2[C@H]1C(=O)N[C@@H](Cc1ccccc1)C(=O)C(=O)NC1CC1 | 17.4 | 0.09 | 0.25 |  |  |  |  |  |  |  |
| CC(C)(C)[C@H](NC(=O)CC12CC3CC(CC(C3)C1)C2)C(=O)N1C[C@@H]2CCC[C@@H]2[C@H]1C(=O)N[C@H](C(=O)C(=O)NC1CC1)C1CCCC1 |  | 0.2 | 0.11 | 0.112 | > 150 | 0.0159 |  |  |  |  |
| CC(C)(C)[C@H](NC(=O)CC12CC3CC(CC(C3)C1)C2)C(=O)N1C[C@@H]2CCC[C@@H]2[C@H]1C(=O)N[C@H](C=O)Cc1ccc(F)cc1 |  | 1.82 | 1.3 | 0.276 | 17.3 |  |  |  |  |  |
| CC(C)(C)Oc1ccc(C[C@H](NC(=O)[C@@H]2[C@H]3CCC[C@H]3CN2C(=O)[C@@H](NC(=O)CC23CC4CC(CC(C4)C2)C3)C(C)(C)C)C(=O)C(=O)NC2CC2)cc1 |  | 0.18 | 1.73 |  | 9.79 |  |  |  |  |  |
| CCC[C@H](NC(=O)[C@@H]1[C@H]2CCC[C@H]2CN1C(=O)[C@@H](NC(=O)OCc1ccccc1)C(C)(C)C)C(=O)C(=O)NC1CC1 |  | 0.76 | 2.9 |  | > 150 |  |  |  |  |  |
| CCC[C@H](NC(=O)[C@@H]1[C@H]2CCC[C@H]2CN1C(=O)[C@@H](NC(=O)/C=C/c1ccccc1)C(C)(C)C)C(=O)C(=O)NC1CC1 |  | 0.76 | 3.99 |  | > 150 |  |  |  |  |  |
| CC(C)(C)[C@H](NC(=O)CC12CC3CC(CC(C3)C1)C2)C(=O)N1C[C@@H]2CCC[C@@H]2[C@H]1C(=O)N[C@H](C(=O)C(=O)NC1CC1)c1ccccc1 |  | 0.23 | 0.57 |  | 35.8 |  |  |  |  |  |
| CC(C)[C@H](NC(=O)[C@@H]1[C@H]2CCC[C@H]2CN1C(=O)[C@@H](NC(=O)CC12CC3CC(CC(C3)C1)C2)C(C)(C)C)C(=O)C(=O)NC1CC1 |  | 0.09 | 0.16 |  | > 150 |  |  |  |  |  |
| CCC[C@H](NC(=O)[C@@H]1[C@H]2CCC[C@H]2CN1C(=O)[C@@H](NC(=O)CC12CC3CC(CC(O)(C3)C1)C2)C(C)(C)C)C(=O)C(=O)NC1CC1 |  | 0.4 | 1.85 |  | > 150 |  |  |  |  |  |
| CCC(C)[C@H](NC(=O)[C@@H]1[C@H]2CCC[C@H]2CN1C(=O)[C@@H](NC(=O)CC12CC3CC(CC(C3)C1)C2)C(C)(C)C)C(=O)C(=O)NC1CC1 (some centres undefined) |  | 0.15 | 0.16 |  | > 150 | 0.0135 |  |  |  |  |
| CCC[C@H](NC(=O)[C@@H]1[C@H]2CCC[C@H]2CN1C(=O)OCc1ccccc1)C(=O)C(=O)NC1CC1 |  | 4.35 | 25.9 |  | > 150 |  |  |  |  |  |
| CCC[C@H](NC(=O)[C@@H]1[C@H]2CCC[C@H]2CN1C(=O)[C@@H](NC(=O)[C@@H](NC(=O)c1cnccn1)C1CCCCC1)C(C)(C)C)C(=O)C(=O)NC1CC1 | 83.2 | 0.18 | 0.45 | 0.824 |  | 0.0521 | 0.368 | 0.209 | 0.828 | 0.836 |
| CCC[C@@H](C#N)NC(=O)[C@@H]1[C@H]2CCC[C@H]2CN1C(=O)[C@@H](NC(=O)CC12CC3CC(CC(C3)C1)C2)C(C)(C)C |  | 1.32 | 3.92 |  | > 150 |  |  |  |  |  |
| CC(C)(C)[C@H](NC(=O)CC12CC3CC(CC(C3)C1)C2)C(=O)N1C[C@@H]2CCC[C@@H]2[C@H]1C(=O)N[C@H](C(=O)C(N)=O)C1CCCCC1 |  | 0.19 | 0.14 |  | > 150 |  |  |  |  |  |
| COC[C@H](NC(=O)[C@@H]1[C@H]2CCC[C@H]2CN1C(=O)[C@@H](NC(=O)CC12CC3CC(CC(C3)C1)C2)C(C)(C)C)C(=O)C(=O)NC1CC1 |  | 0.12 | 2.29 |  | 23.2 |  |  |  |  |  |
| CC(C)(C)[C@H](NC(=O)CC12CC3CC(CC(C3)C1)C2)C(=O)N1C[C@@H]2CCC[C@@H]2[C@H]1C(=O)N[C@@H](Cc1ccc(F)cc1)C(=O)c1nc2ccccc2s1 |  | > 20 | > 30 |  | > 150 |  |  |  |  |  |
| CC(C)(C)[C@H](NC(=O)CC12CC3CC(CC(C3)C1)C2)C(=O)N1C[C@@H]2CCC[C@@H]2[C@H]1C(=O)N[C@@H](Cc1ccsc1)C(=O)C(=O)NC1CC1 |  | 0.12 | 0.24 |  | 28.2 |  |  |  |  |  |
| CC(C)(C)[C@H](NC(=O)[C@@H]1[C@H]2CCC[C@H]2CN1C(=O)[C@@H](NC(=O)CC12CC3CC(CC(C3)C1)C2)C(C)(C)C)C(=O)C(=O)NC1CC1 |  | > 20 | > 30 |  | > 150 |  |  |  |  |  |
| CCC[C@H](NC(=O)[C@@H]1[C@H]2CCC[C@H]2CN1C(=O)[C@@H](NC(=O)CC12CC3CC(CC(C3)C1)C2)C(C)(C)C)C(=O)C(=O)NC1CC1 |  | 0.08 | 0.16 | 0.0586 | 36.2 |  |  |  |  |  |
| CC(C)(C)[C@H](NC(=O)CC12CC3CC(CC(C3)C1)C2)C(=O)N1C[C@@H]2CCC[C@@H]2[C@H]1C(=O)N[C@@H](Cc1ccc(F)cc1)C(=O)C(=O)NC1CC1 |  | 0.15 | 0.19 |  | 14.1 |  |  |  |  |  |
| CC(C)(C)[C@H](NC(=O)CC12CC3CC(CC(C3)C1)C2)C(=O)N1C[C@@H]2CCC[C@@H]2[C@H]1C(=O)NC1(C(=O)C(=O)NC2CC2)CCC1 |  | 4.81 | 3.23 |  | > 150 |  |  |  |  |  |
